# Experimental data from article PMC11406655 (Therapeutic Advances in Hematology, 2024).
# Where “and” joins values, the source holds several entries; their conditions need not be identical. Identical values can stand only once.
# Columns and labels:
# Assay type in all cases: in vivo, human
# [1] = system: patients with relapsed and/or refractory MDS, CMML, or AML; assay: Safety: adverse events, dose-limiting toxicities and deaths
# Summary of the method: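 Open-label, multicenter part 1 in adults with relapsed/refractory MDS, CMML or secondary AML. The 300 mg dose-expansion cohort took the test compound orally once daily with water only, at about the same time (±4 h), on every day of 28-day cycles. Deaths were split into ⩽30 days or >30 days after the last dose. The analysis covered all patients given at least one dose.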
# [2] = Plasma pharmacokinetics of GSK3326595
# [3] = system: symmetrical dimethylarginine (SDMA) in bone marrow biopsies; assay: SDMA in bone marrow biopsies by immunohistochemistry; details: for Mean percentage decrease in SDMA in bone marrow biopsies: after 29 days of treatment
# Summary of the method: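 Adults with relapsed/refractory MDS, CMML or secondary AML took the test compound orally once daily (400 or 300 mg) with water only, every day of 28-day cycles. Bone marrow biopsies were taken predose and 29 days after treatment began, formalin-fixed and paraffin-embedded. SDMA loss was assessed by immunohistochemistry.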
compound,measurement,setting,value
CC(=O)N1CCC(Nc2cc(C(=O)NC[C@H](O)CN3CCc4ccccc4C3)ncn2)CC1 [GSK3326595],TEAE: AE leading to dose interruption,"[1]; 400 mg, n = 13",10 (77) n (%)
same,TEAE: AE leading to dose reduction,"[1]; 400 mg, n = 13",5 (38) n (%)
same,TEAE: AE leading to study treatment withdrawn,"[1]; 400 mg, n = 13",4 (31) n (%)
same,TEAE: Anemia,"[1]; 400 mg, n = 13",3 (23) n (%)
same,TEAE: Any AE,"[1]; 400 mg, n = 13",13 (100) n (%)
same,TEAE: Any SAE,"[1]; 400 mg, n = 13",11 (85) n (%)
same,TEAE: Decreased appetite,"[1]; 400 mg, n = 13",5 (38) n (%)
same,TEAE: Decreased platelet count,"[1]; 400 mg, n = 13",4 (31) n (%)
same,TEAE: Diarrhea,"[1]; 400 mg, n = 13",6 (46) n (%)
same,TEAE: Dysgeusia,"[1]; 400 mg, n = 13",3 (23) n (%)
same,TEAE: Dyspnea,"[1]; 400 mg, n = 13",5 (38) n (%)
same,TEAE: Fatal SAE,"[1]; 400 mg, n = 13",9 (69%) n (%) and 9 (69) n (%)
same,TEAE: Fatigue,"[1]; 400 mg, n = 13",7 (54) n (%)
same,TEAE: Nausea,"[1]; 400 mg, n = 13",4 (31) n (%)
same,Deaths >30 days from last dose of study treatment (number),[1]; 300-mg cohort,6
same,Deaths ⩽30 days from last dose of study treatment (number),[1]; 300-mg cohort,8
same,Deaths >30 days from last dose of study treatment (number),[1]; 400-mg cohort,5
same,Deaths ⩽30 days from last dose of study treatment (number),[1]; 400-mg cohort,6
same,Deaths >30 days from last dose of study treatment,"[1]; Total, N = 30",11 (37%) n (%)
same,Deaths ⩽30 days from last dose of study treatment,"[1]; Total, N = 30",47%
same,Died (during the study),"[1]; Total, N = 30",25 (83%) n (%)
same,GSK3326595-related AE: decreased platelet count,"[1]; Total, N = 30",27%
same,GSK3326595-related AE: dysgeusia,"[1]; Total, N = 30",23%
same,GSK3326595-related AE: fatigue,"[1]; Total, N = 30",20%
same,GSK3326595-related AE: nausea,"[1]; Total, N = 30",20%
same,GSK3326595-related TEAE with maximum grade of 3 or 4: decreased neutrophil count,"[1]; Total, N = 30",4 (13%) n (%)
same,GSK3326595-related TEAE with maximum grade of 3 or 4: decreased platelet count,"[1]; Total, N = 30",6 (20%) n (%)
same,GSK3326595-related TEAE with maximum grade of 3 or 4: thrombocytopenia,"[1]; Total, N = 30",3 (10%) n (%)
same,GSK3326595-related TEAE: AE leading to study treatment withdrawn,"[1]; Total, N = 30",2 (7) n (%)
same,GSK3326595-related TEAE: Anemia,"[1]; Total, N = 30",3 (10%) n (%) and 3 (10) n (%)
same,GSK3326595-related TEAE: Any SAE,"[1]; Total, N = 30",6 (20%) n (%) and 6 (20) n (%)
same,GSK3326595-related TEAE: Any TEAEs,"[1]; Total, N = 30",22 (73) n (%)
same,GSK3326595-related TEAE: Any grade 3/4 TEAE,"[1]; Total, N = 30",13 (43) n (%)
same,GSK3326595-related TEAE: Decreased appetite,"[1]; Total, N = 30",4 (13%) n (%) and 4 (13) n (%)
same,GSK3326595-related TEAE: Decreased platelet count,"[1]; Total, N = 30",8 (27%) n (%) and 8 (27) n (%)
same,GSK3326595-related TEAE: Dysgeusia,"[1]; Total, N = 30",7 (23%) n (%) and 7 (23) n (%)
same,GSK3326595-related TEAE: Fatal SAE,"[1]; Total, N = 30",1 (3) n (%)
same,GSK3326595-related TEAE: Fatigue,"[1]; Total, N = 30",6 (20%) n (%) and 6 (20) n (%)
same,GSK3326595-related TEAE: Nausea,"[1]; Total, N = 30",6 (20%) n (%) and 6 (20) n (%)
same,GSK3326595-related TEAE: Neutrophil count decreased,"[1]; Total, N = 30",4 (13%) n (%) and 4 (13) n (%)
same,GSK3326595-related TEAE: Thrombocytopenia,"[1]; Total, N = 30",3 (10%) n (%) and 3 (10) n (%)
same,Patients who died during the study,"[1]; Total, N = 30",83%
same,SAE: anemia,"[1]; Total, N = 30",3 (10%) n (%)
same,SAE: febrile neutropenia,"[1]; Total, N = 30",5 (17%) n (%)
same,SAE: pneumonia,"[1]; Total, N = 30",4 (13%) n (%)
same,SAE: sepsis,"[1]; Total, N = 30",8 (27%) n (%)
same,SAE: thrombocytopenia,"[1]; Total, N = 30",3 (10%) n (%)
same,TEAE with maximum grade of 3 or 4: anemia,"[1]; Total, N = 30",8 (27%) n (%)
same,TEAE with maximum grade of 3 or 4: decreased neutrophil count,"[1]; Total, N = 30",7 (23%) n (%)
same,TEAE with maximum grade of 3 or 4: decreased platelet count,"[1]; Total, N = 30",11 (37%) n (%)
same,TEAE with maximum grade of 3 or 4: dyspnea,"[1]; Total, N = 30",4 (13%) n (%)
same,TEAE with maximum grade of 3 or 4: fatigue,"[1]; Total, N = 30",4 (13%) n (%)
same,TEAE with maximum grade of 3 or 4: febrile neutropenia,"[1]; Total, N = 30",6 (20%) n (%)
same,TEAE with maximum grade of 3 or 4: hypotension,"[1]; Total, N = 30",4 (13%) n (%)
same,TEAE with maximum grade of 3 or 4: pneumonia,"[1]; Total, N = 30",6 (20%) n (%)
same,TEAE with maximum grade of 3 or 4: thrombocytopenia,"[1]; Total, N = 30",5 (17%) n (%)
same,TEAE: AE leading to dose interruption,"[1]; Total, N = 30",20 (67) n (%)
same,TEAE: AE leading to dose reduction,"[1]; Total, N = 30",6 (20) n (%)
same,TEAE: AE leading to study treatment withdrawn,"[1]; Total, N = 30",7 (23) n (%)
same,TEAE: Anemia,"[1]; Total, N = 30",10 (33%) n (%) and 10 (33) n (%)
same,TEAE: Any AE,"[1]; Total, N = 30",30 (100) n (%)
same,TEAE: Any SAE,"[1]; Total, N = 30",23 (77) n (%)
same,TEAE: Decreased appetite,"[1]; Total, N = 30",9 (30%) n (%) and 9 (30) n (%)
same,TEAE: Decreased platelet count,"[1]; Total, N = 30",12 (40%) n (%) and 12 (40) n (%)
same,TEAE: Diarrhea,"[1]; Total, N = 30",13 (43%) n (%) and 13 (43) n (%)
same,TEAE: Dysgeusia,"[1]; Total, N = 30",10 (33%) n (%) and 10 (33) n (%)
same,TEAE: Dyspnea,"[1]; Total, N = 30",11 (37%) n (%) and 11 (37) n (%)
same,TEAE: Fatal SAE,"[1]; Total, N = 30",14 (47) n (%)
same,TEAE: Fatigue,"[1]; Total, N = 30",13 (43%) n (%) and 13 (43) n (%)
same,TEAE: Nausea,"[1]; Total, N = 30",9 (30%) n (%) and 9 (30) n (%)
same,TEAE: thrombocytopenia,"[1]; Total, N = 30",5 (17%) n (%)
same,Treatment-related SAE: decreased neutrophil count,"[1]; Total, N = 30",3 (10%) n (%)
same,Study treatment discontinued due to sepsis,"[1]; Total, N = 30, n = 2",7%
same,Dose proportionality of exposure,[2]; 300 and 400 mg,dose-proportional
same,half-life,"[2]; human, plasma, po, 400 mg",240 to 360 min
same,Tmax,"[2]; human, plasma, po, 400 mg, Tmax, 300 and 400 mg once daily",~2 h
same,Mean percentage decrease in SDMA in bone marrow biopsies,"[3]; 300-mg cohort, 7 patients",84.63%
same,Mean percentage decrease in SDMA in bone marrow biopsies,"[3]; 400-mg cohort, 4 patients",85.75%
same,Maximum observed decrease in tumor SDMA,"[3]; day 29, 300-mg cohort",97.8%
same,Maximum observed decrease in tumor SDMA,"[3]; day 29, 400-mg cohort",100%
